Measurements taken from ChEMBL document CHEMBL3822380, “Simple avarone mimetics as selective agents against multidrug resistant cancer cells” (Eur J Med Chem, 2016).
In brackets after ≈: the same amount, converted by molar mass. Activity calls are given as the source filed them.

Key:
HaCaT [1] = experiment: Induction of apoptosis in human HaCaT cells assessed as early apoptotic cells at 25 uM after 72 hrs by annexin-V/propidium iodide staining-based flow cytometric analysis (reference value: 0.2%); type: cell-based
HaCaT [2] = experiment: Induction of apoptosis in human HaCaT cells assessed as late apoptotic/necrotic cells at 25 uM after 72 hrs by annexin-V/propidium iodide staining-based flow cytometric analysis (reference value: 0.2%); type: cell-based
NCI-H460 [3] = experiment: Cytotoxicity against multidrug resistant human NCI-H460 cells after 72 hrs by MTT assay; type: functional, cell-based; conditions: NCI-H460, 72 h
Procedure, shortened: (§1)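 Seeding in 96-well plates at 1000 (NCI-H460), 2000 (NCI-H460/R) or 4000 (HaCaT) cells/well, treated after 24 h for 72 h. MTT at 0.4 mg/mL final, 4 h at 37 °C. Formazan dissolved in DMSO, absorbance read at 540 nm. Inhibition % = (1 − A treated/A untreated)×100. IC30 and IC50 obtained by linear regression.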

HaCaT [4] = experiment: Induction of apoptosis in human HaCaT cells assessed as dead cells at 25 uM after 72 hrs by annexin-V/propidium iodide staining-based flow cytometric analysis (reference value: 2.8%); type: cell-based
NCI-H460 [5] = experiment: Induction of apoptosis in human NCI-H460 cells assessed as late apoptotic/necrotic cells at 25 uM after 72 hrs by annexin-V/propidium iodide staining-based flow cytometric analysis (reference value: 0.2%); type: functional
NCI-H460 [6] = experiment: Induction of apoptosis in human NCI-H460 cells assessed as early apoptotic cells at 25 uM after 72 hrs by annexin-V/propidium iodide staining-based flow cytometric analysis (reference value: 0.3%); type: functional
NCI-H460 [7] = experiment: Induction of apoptosis in multidrug resistant human NCI-H460 cells assessed as early apoptotic cells at 25 uM after 72 hrs by annexin-V/propidium iodide staining-based flow cytometric analysis (reference value: 1.1%); type: functional
NCI-H460 [8] = experiment: Induction of superoxide anion generation in multidrug resistant human NCI-H460 cells at 25 uM after 72 hrs by DHE staining-based flow cytometric analysis relative to control; type: functional, cell-based
Procedure, shortened: (§2)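 Seeded as for cell death (50,000 or 100,000 cells/well), treated 72 h at 25 µM, with CDDP 5 µM as control. Adherent cells trypsinized and loaded with 1 µM DHE for 30 min at 37 °C in the dark, then washed twice in PBS. Flow cytometry at ex 488/em 585 nm (FL2-H). Mean fluorescence intensity corrected for autofluorescence and compared with untreated control.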

NCI-H460 [9] = experiment: Induction of apoptosis in human NCI-H460 cells assessed as dead cells at 25 uM after 72 hrs by annexin-V/propidium iodide staining-based flow cytometric analysis (reference value: 1.2%); type: functional
HaCaT [10] = experiment: Induction of superoxide anion generation in human HaCaT cells at 25 uM after 72 hrs by DHE staining-based flow cytometric analysis relative to control; type: cell-based; procedure, shortened: as §2
NCI-H460 [11] = experiment: Induction of apoptosis in multidrug resistant human NCI-H460 cells assessed as late apoptotic/necrotic cells at 25 uM after 72 hrs by annexin-V/propidium iodide staining-based flow cytometric analysis (reference value: 1%); type: functional
NCI-H460 [12] = experiment: Induction of superoxide anion generation in human NCI-H460 cells at 25 uM after 72 hrs by DHE staining-based flow cytometric analysis relative to control; type: functional, cell-based; procedure, shortened: as §2
NCI-H460 [13] = experiment: Induction of apoptosis in multidrug resistant human NCI-H460 cells assessed as dead cells at 25 uM after 72 hrs by annexin-V/propidium iodide staining-based flow cytometric analysis (reference value: 1.5%); type: functional
NCI-H460 [14] = experiment: Cytotoxicity against human NCI-H460 cells after 72 hrs by MTT assay; type: functional, cell-based; conditions: NCI-H460, 72 h; procedure, shortened: as §1
[15] = Induction of apoptosis in human HaCaT cells assessed as live cells at 25 uM after 72 hrs by annexin-V/propidium iodide staining-based flow cytometric analysis (reference value: 96.8%); type: cell-based; conditions: read-out: Activity
HaCaT [16] = experiment: Cytotoxicity against human HaCaT cells after 72 hrs by MTT assay; type: cell-based; conditions: for IC50: Homo sapiens, HaCaT; for IC30: human, hacat; procedure, shortened: as §1
NCI-H460 [17] = experiment: Induction of apoptosis in human NCI-H460 cells assessed as live cells at 25 uM after 72 hrs by annexin-V/propidium iodide staining-based flow cytometric analysis (reference value: 98.3%); type: functional
NCI-H460 [18] = experiment: Induction of apoptosis in multidrug resistant human NCI-H460 cells assessed as live cells at 25 uM after 72 hrs by annexin-V/propidium iodide staining-based flow cytometric analysis (reference value: 96.4%); type: functional
NCI-H460 [19] = experiment: Selectivity ratio of IC30/IC50 for human NCI-H460 cells to IC30/IC50 for multidrug resistant human NCI-H460 cells; type: functional
Procedure, shortened: (§3)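 Fold threshold of 1.5 used to call selectivity to cancer cells, resistance, or selectivity to MDR cells.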

[20] = Selectivity ratio of IC30/IC50 for human HaCaT cells to IC30/IC50 for multidrug resistant human NCI-H460 cells; type: ADME, cell-based; conditions: HaCaT cells versus multidrug resistant NCI-H460 cells; procedure, shortened: as §3
[21] = Selectivity ratio of IC30/IC50 for human HaCaT cells to IC30/IC50 for human NCI-H460 cells; type: ADME, cell-based; conditions: HaCaT cells versus NCI-H460 cells; procedure, shortened: as §3
Candida albicans = experiment: Antifungal activity against Candida albicans ATCC 10231 by broth microdilution method; type: functional
Procedure, shortened: (§4)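 Broth microdilution per NCCLS. Compounds dissolved in DMSO as 10 mg/mL stock, diluted in Mueller Hinton broth (bacteria) or Sabouraud dextrose broth (fungi). Amikacin served as the positive control for bacteria and nystatin for fungi.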

Saccharomyces cerevisiae = experiment: Antifungal activity against Saccharomyces cerevisiae ATCC 9763 by broth microdilution method; type: functional; procedure, shortened: as §4
HaCaT [22] = experiment: Induction of mitochondrial membrane potential depolarization in human HaCaT cells at 25 uM after 15 mins by JC1-staining-based flow cytometric analysis; type: cell-based; conditions: 0.25 h
Procedure, shortened: (§5)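 Cells treated with 25 µM compound, with CDDP 5 µM as control. Stained with JC-1 for 15 min at 37 °C in a CO2 incubator, washed twice in assay buffer and resuspended in PBS. Flow cytometry read red aggregate (FL2-H) versus green monomer (FL1-H) fluorescence. Live cells were also imaged by fluorescence microscopy.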

NCI-H460 [23] = experiment: Induction of mitochondrial membrane potential depolarization in human NCI-H460 cells at 25 uM after 15 mins by JC1-staining-based flow cytometric analysis; type: functional, cell-based; procedure, shortened: as §5
NCI-H460 [24] = experiment: Induction of mitochondrial membrane potential depolarization in multidrug resistant human NCI-H460 cells at 25 uM after 15 mins by JC1-staining-based flow cytometric analysis; type: functional, cell-based; procedure, shortened: as §5
Aspergillus brasiliensis = experiment: Antifungal activity against Aspergillus brasiliensis ATCC 16404 by broth microdilution method; type: functional; procedure, shortened: as §4

Compound	Activity (HaCaT [1]) [%]	Activity (HaCaT [2]) [%]	IC30 (NCI-H460 [3]) [µM]	IC50 (NCI-H460 [3]) [µM]	Activity (HaCaT [4]) [%]	Activity (NCI-H460 [5]) [%]	Activity (NCI-H460 [6]) [%]	Activity (NCI-H460 [7]) [%]	Activity (NCI-H460 [8])	Activity (NCI-H460 [9]) [%]	Activity (HaCaT [10])	Activity (NCI-H460 [11]) [%]	Activity (NCI-H460 [13]) [%]	IC30 (NCI-H460 [14]) [µM]	IC50 (NCI-H460 [14]) [µM]	viability at 72 h, 25 µM [15] [%]	IC50 (HaCaT [16]) [µM]	IC30 (HaCaT [16]) [µM]	Activity (NCI-H460 [17]) [%]	Activity (NCI-H460 [18]) [%]	further results
CCCCCCCCNC1=CC(=O)C=C(C[C@]2(C)[C@@H](C)CC[C@]3(C)C(C)=CCC[C@@H]23)C1=O	0.3	0.6	13	35	13.8	0.3	0.1	0	Active	3.9	Toxic	0.1	7.3	21	38	85.3	17	13	95.7	92.6	Activity (NCI-H460 [12]): inactive
CC1=CCC[C@H]2[C@](C)(CC3=CC(=O)C=C(NCCc4ccccc4)C3=O)[C@@H](C)CC[C@]12C	0.2	0.4	6	11	41.3	0.2	0.1	1.2	Active	28	Toxic	3.5	42.3	14	21	58.1	23	18	71.7	53	selectivity ratio (NCI-H460 [19]): <=1.5; selectivity ratio [20]: ≤ 1.5; selectivity ratio [21]: ≤ 1.5
CCCCCCCCNC1=CC(=O)C=C(C(C)(C)C)C1=O	0.6	2.6	8	21	19.8	2.9	0.2	0.1	Active	42	Non-toxic	2.1	36.4	5	20	77	30	18	54.9	61.4	MIC (Candida albicans): 67 µM (≈ 19.5 µg/mL); MIC (Saccharomyces cerevisiae): 539 µM (≈ 157 µg/mL); selectivity ratio [20]: ≤ 1.5; Activity (HaCaT [22]): Non-toxic; Activity (NCI-H460 [23]): Active; Activity (NCI-H460 [24]): Active; Activity (NCI-H460 [12]): inactive; selectivity ratio [21]: ≤ 1.5; MIC (Aspergillus brasiliensis): 2150 µM (≈ 626 µg/mL)
CC(C)(C)C1=CC(=O)C=CC1=O	1.9	3.8	31	72	7.5	0.5	0.5	0.5	–	3.8	–	1.2	3.1	> 100	> 100	86.8	95	41	95.2	95.2	Activity (HaCaT [22]): Non-toxic; Activity (NCI-H460 [23]): inactive; Activity (NCI-H460 [24]): inactive
CC1=CCC[C@H]2[C@](C)(CC3=CC(=O)C=CC3=O)[C@@H](C)CC[C@]12C [AVARONE]	2.5	10.1	10	24	9.1	16.3	3.4	2.6	Active	6.3	–	22.7	8.9	36	84	78.3	37	16	74	65.8	selectivity ratio [20]: ≤ 1.5; Activity (NCI-H460 [12]): Active; selectivity ratio [21]: ≤ 1.5
